By IC50 is commonly meant the point on the concentration scale where inhibition reaches its midpoint. The term EC50 denotes the concentration at which the effect is half-maximal. The CC50 is the concentration that lowers cell viability or growth by half.

Series [1] addresses T1, Genome polyprotein (dengue virus type 2, UniProt P12823). Kind of series: Inhibition of Dengue virus type 2 NS5 RNA methyltransferase SAM site.
The test system of a further series is dengue virus type 2. Kind of series: Antiviral activity against Dengue virus type 2 infected in human A549 cells assessed as decrease in viral E protein production by cell-based flavivirus immunodetection assay. The class given is functional, organism-based.
In series [2] the target is T1, Genome polyprotein. Kind of series: Inhibition of Dengue virus type 2 NS5 RNA methyltransferase SAM site with 0.1 % TX100.
Series [3] can be described thus: Cytotoxicity against human A549 cells after 48 hrs. The series is classed as cell-based.
For series [4], the target named is T1, Genome polyprotein. Description: Inhibition of Dengue virus type 2 NS5 RNA methyltransferase RNA site.
In series [5] the target is T1, Genome polyprotein. Description: Inhibition of Dengue virus type 2 NS5 RNA methyltransferase RNA site with 0.1 % TX100. In short, it runs like this:
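Detergent-sensitivity variant of the SPA methyl-transfer assay: 0.1% Triton X-100 added to the reaction mix. Otherwise 25 nM DENV2 MTase, 40 nM biotinylated RNA, 20 min room-temperature preincubation, 0.56 μM [3H]AdoMet. Counts read after bead stop. Duplicate wells.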

Series [6] deals with T1, Genome polyprotein. Description: Inhibition of Dengue virus type 2 NS5 RNA methyltransferase by spin-down assay.
Series [7] deals with T1, Genome polyprotein. Kind of series: Inhibition of Dengue virus type 2 NS5 RNA methyltransferase at 8 nM enzyme concentration.
The target of series [8] is T1, Genome polyprotein. Kind of series: Inhibition of Dengue virus type 2 NS5 RNA methyltransferase at 80 nM enzyme concentration.

T1 sequence (P12823 2489-3388 limits assumed): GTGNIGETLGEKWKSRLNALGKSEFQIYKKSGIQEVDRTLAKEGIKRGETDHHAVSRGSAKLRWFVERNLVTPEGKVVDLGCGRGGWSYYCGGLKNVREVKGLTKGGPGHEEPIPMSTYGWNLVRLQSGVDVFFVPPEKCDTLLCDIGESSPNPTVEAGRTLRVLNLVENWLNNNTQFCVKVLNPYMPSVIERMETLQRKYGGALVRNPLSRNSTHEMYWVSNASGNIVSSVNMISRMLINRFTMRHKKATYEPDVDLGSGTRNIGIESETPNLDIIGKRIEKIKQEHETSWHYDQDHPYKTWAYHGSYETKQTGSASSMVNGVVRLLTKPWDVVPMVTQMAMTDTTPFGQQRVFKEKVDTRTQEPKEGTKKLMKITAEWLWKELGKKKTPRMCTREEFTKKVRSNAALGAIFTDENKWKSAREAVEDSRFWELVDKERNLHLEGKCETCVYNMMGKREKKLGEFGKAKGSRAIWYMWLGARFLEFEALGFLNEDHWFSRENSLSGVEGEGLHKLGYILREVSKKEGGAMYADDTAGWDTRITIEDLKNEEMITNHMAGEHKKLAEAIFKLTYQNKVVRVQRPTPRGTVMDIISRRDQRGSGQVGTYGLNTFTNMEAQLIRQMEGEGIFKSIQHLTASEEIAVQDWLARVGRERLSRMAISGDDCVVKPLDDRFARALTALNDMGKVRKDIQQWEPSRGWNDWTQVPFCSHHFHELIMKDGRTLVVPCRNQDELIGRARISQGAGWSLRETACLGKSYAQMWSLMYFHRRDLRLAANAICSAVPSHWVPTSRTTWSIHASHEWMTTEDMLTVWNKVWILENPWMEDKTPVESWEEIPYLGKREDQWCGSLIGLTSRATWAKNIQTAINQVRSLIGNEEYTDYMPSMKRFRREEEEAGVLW

For the molecule `O=C(O)c1cnc2c([N+](=O)[O-])cccc2c1O`, the IC50 at Genome polyprotein [1] and at Genome polyprotein [2] was 14.3 µM throughout. For the same molecule, the EC50 with dengue virus type 2 is greater than 100 µM. This molecule returned a CC50 at 48 h in [3] greater than 100 µM.
Consider `O=C(O)c1ccc(S(=O)(=O)c2ccc(C(=O)O)cc2)cc1`, for which the IC50 against Genome polyprotein [1] was 29.9 µM; against Genome polyprotein [2], greater than 100 µM.
As to `NC(=O)C1=CN(Cc2ccccc2)C=CC1`, the IC50 was 25.3 µM at Genome polyprotein [1] and greater than 100 µM on Genome polyprotein [2].
Consider `Cc1cc(C(=O)CSc2nc(N)cc(=O)[nH]2)c(C)n1Cc1ccc2c(c1)OCO2`, for which the figures for the IC50 against Genome polyprotein [1] and against Genome polyprotein [2] were 16.1 µM and greater than 100 µM, respectively.
For the molecule `O=C(CCCCC(=O)N/N=C/c1ccc(O)cc1O)N/N=C/c1ccc(O)cc1O`, the IC50 on Genome polyprotein [1] is 4.29 µM; on Genome polyprotein [2], greater than 25 µM.
Turning to `Cc1ccccc1COc1ccc(C(=O)[C@@H]2C(=O)C(=O)N(Cc3ccncc3)[C@H]2c2cccc(O)c2)cc1`, the figures for the IC50 against Genome polyprotein [1] and on Genome polyprotein [2] were 9.62 µM and greater than 100 µM, respectively.
Consider `O=C(O)CCC(=O)N1NC(c2c(O)nc3ccc(Cl)cc3c2-c2ccccc2)=C[C@@H]1c1ccc(Br)cc1`, for which the IC50 against Genome polyprotein [4] stood at 4.42 µM; on Genome polyprotein [5], 44.5 µM. The EC50 with dengue virus type 2 is greater than 100 µM. This molecule yielded a CC50 at 48 h in series [3] greater than 100 µM.
Consider `O=C(O)COc1ccccc1/C=N\NC(=O)Cc1csc(Nc2cccc(C(F)(F)F)c2)n1`, for which the IC50 was 12.4 µM against Genome polyprotein [4] and greater than 100 µM against Genome polyprotein [5].
Regarding `O=C(Cn1ccc(=O)[nH]c1=O)Nc1ccc(O)c([N+](=O)[O-])c1`, the IC50 at Genome polyprotein [1] was 29 µM; on Genome polyprotein [2], greater than 100 µM.
As to `Cc1cc(/C=N\NC(=O)Nc2ccccc2)c(C)n1-c1cc(C(=O)O)cc(C(=O)O)c1`, the IC50 was 20.3 µM against Genome polyprotein [4] and greater than 100 µM at Genome polyprotein [5].
As to `Cc1ccc(C23CC4CC(CC(C(=O)Nc5cccc(C(=O)O)c5)(C4)C2)C3)cc1`, the IC50 at Genome polyprotein [4] is 37.5 µM; against Genome polyprotein [5], greater than 100 µM.
Take `O=C(O)c1cccc(NC(=O)c2ccc(CSc3ccc(Br)cc3)cc2)c1`: the IC50 against Genome polyprotein [4] is 7.99 µM; against Genome polyprotein [5], greater than 100 µM.
With `COc1ccc(/C=C2/CN(CCCC(=O)O)C(=O)C2=O)cc1`, the values for the IC50 against Genome polyprotein [1], at Genome polyprotein [2] and against Genome polyprotein [6] were 8.78 µM, 4.47 µM and 10.5 µM, respectively. Also, in the series on dengue virus type 2, the EC50 is greater than 100 µM. The same molecule returned a CC50 at 48 h in series [3] greater than 100 µM.
For `O=S(=O)(O)c1cccc(NNc2ccc(Nc3ccccc3)cc2)c1`, the IC50 against Genome polyprotein [4] was determined as 7.56 µM; at Genome polyprotein [7], 7.62 µM; against Genome polyprotein [8], 10.2 µM; on Genome polyprotein [5], 7.14 µM; on Genome polyprotein [6], 10.7 µM. Also, in the series on dengue virus type 2, the EC50 is greater than 100 µM. This molecule registered a CC50 at 48 h in series [3] greater than 100 µM.
Consider `Cc1c(CC(=O)N[C@@H](Cc2c[nH]c3ccc(O)cc23)C(=O)O)c(=O)oc2cc3occ(C(C)(C)C)c3cc12`, for which the figures for the IC50 against Genome polyprotein [4] and against Genome polyprotein [5] were 11.9 µM and greater than 100 µM, respectively.
The like results for `COc1cc(/C=C2/NC(=O)N(Cc3ccc(Cl)cc3Cl)C2=O)ccc1O[C@H](C)C(=O)O` were, in that order, 11.3 µM and greater than 100 µM.
`O=C1NC(=O)/C(=C\c2ccc(O)cc2)N1`: the IC50 against Genome polyprotein [1] is 27.6 µM; on Genome polyprotein [2], greater than 100 µM.
For `O=C(O)c1ccccc1/C=N/NC(=O)c1cc(-c2ccco2)nc2ccccc12`, the results for the IC50 against Genome polyprotein [4], against Genome polyprotein [5] and on Genome polyprotein [6] were 4.8 µM, 4.91 µM and 4.34 µM, respectively. For the same molecule, the EC50 in the series on dengue virus type 2 was greater than 100 µM. The molecule also gave a 50% cytotoxic concentration (CC50) at 48 h in [3] greater than 100 µM.
`CCN(CC)c1ccc(/C=N\Nc2ccc(Cl)c(C(=O)O)c2)c(O)c1`: the results for the IC50 against Genome polyprotein [4] and against Genome polyprotein [5] were 13.5 µM and 87.1 µM, respectively. In addition, the EC50 in the series on dengue virus type 2 stood at 50 µM. Further, the CC50 at 48 h in series [3] came to 75.1 µM.
With `O=S(=O)(Nc1ccccc1)c1cc(S(=O)(=O)Nc2ccccc2)c2cc(O)ccc2c1`, the figures for the IC50 against Genome polyprotein [1] and against Genome polyprotein [2] were 21.1 µM and greater than 100 µM, respectively.
As for `CCOc1cc(/C=C2\C(=O)N(c3ccc4ccccc4c3)N=C2C)ccc1OCCC(=O)O`, the IC50 is 7.11 µM against Genome polyprotein [4] and greater than 100 µM on Genome polyprotein [5].
In the case of `O=C(N/N=C\c1ccccc1C(=O)O)c1ccc(COc2ccc3ccccc3c2)cc1`, the figures for the IC50 at Genome polyprotein [4] and against Genome polyprotein [5] were 8.81 µM and greater than 100 µM, respectively.
Turning to `O=C(O)COc1ccc(Br)cc1/C=C1\CC/C(=C\c2cc(Br)ccc2OCC(=O)O)C1=O`, the IC50 on Genome polyprotein [4] is 2.81 µM; at Genome polyprotein [5], 19.5 µM. Besides, the EC50 in the series on dengue virus type 2 is greater than 100 µM. The molecule further returned a CC50 at 48 h in series [3] greater than 100 µM.
Turning to `O=C(O)c1ccccc1C(=O)Nc1nc(-c2ccc3ccccc3c2)cs1`, the IC50 on Genome polyprotein [4] is 14.5 µM; against Genome polyprotein [5], greater than 100 µM.
Turning to `O=C(c1cccc([N+](=O)[O-])c1)c1no[n+]([O-])c1C(=O)c1cccc([N+](=O)[O-])c1`, the IC50 was 31.4 µM on Genome polyprotein [1] and greater than 100 µM against Genome polyprotein [2].
For the molecule `O=C1C(=O)N(Cc2cccnc2)[C@H](c2cccc(Oc3ccccc3)c2)/C1=C(/O)c1ccco1`, the 50% inhibitory concentration (IC50) is 12.8 µM at Genome polyprotein [1] and greater than 100 µM against Genome polyprotein [2].
On to `Cc1ccc(Cl)cc1NS(=O)(=O)c1ccc(NS(=O)(=O)c2ccc3ccccc3c2)cc1`, for which the IC50 came out at 9.28 µM at Genome polyprotein [4] and 64.2 µM against Genome polyprotein [5]. Also, the EC50 in the series with dengue virus type 2 came to 12 µM. For the same molecule, in series [3], the CC50 at 48 h was determined as 22.7 µM.
Turning to `N#Cc1c(NC(=O)c2cccc(S(=O)(=O)Nc3ccc(C(=O)O)cc3)c2)sc2c1CCCC2`, the IC50 is 17.6 µM on Genome polyprotein [4] and greater than 100 µM against Genome polyprotein [5].
With `COc1ccc(CN(CC[C@@H](c2ccccc2)c2ccco2)C(=O)c2ccoc2)cc1`, the values for the IC50 on Genome polyprotein [1] and on Genome polyprotein [2] were 2.91 µM and greater than 25 µM, respectively.
For the molecule `COc1cc(NS(=O)(=O)c2ccc(NC(=O)/C=C/c3cccc4ccccc34)cc2)nc(OC)n1`, the IC50 on Genome polyprotein [4] is 6.83 µM; against Genome polyprotein [5], greater than 100 µM.
As for `Cc1ccc(C)c(C(=O)C2=C(O)C(=O)N(CCc3ccccc3)[C@@H]2c2ccc(O)cc2)c1`, the IC50 at Genome polyprotein [1] is 9.84 µM; against Genome polyprotein [2] it was greater than 100 µM.
`COc1cc(CNc2ccc(C(=O)O)cc2)ccc1OCc1ccccc1Cl`: the results for the IC50 on Genome polyprotein [4] and against Genome polyprotein [5] were 13.2 µM and greater than 100 µM, respectively.
`COc1ccc2c(c1)C(CC(=O)O)CN2Cc1ccccc1` (stereo unspecified): the IC50 was 27.5 µM on Genome polyprotein [1] and greater than 100 µM on Genome polyprotein [2].
Consider `Cc1cc(O)c2c(c1)C(=O)c1cc(O)cc(O)c1C2=O` [EMODIN], for which the IC50 came out at 16.9 µM against Genome polyprotein [1] and 79.8 µM on Genome polyprotein [2]. For the same molecule, the EC50 in the series on dengue virus type 2 is 10.9 µM. In series [3], this molecule came in with a CC50 at 48 h of 30.7 µM.

The record behind these values is ChEMBL document CHEMBL1156914, “Novel inhibitors of dengue virus methyltransferase: discovery by in vitro-driven virtual screening on a desktop computer grid” (J Med Chem, 2010).
